# Experimental data as given in ChEMBL document CHEMBL4393666, “Synthesis and Anti-HCV Activities of 4'-Fluoro-2'-Substituted Uridine Triphosphates and Nucleotide Prodrugs: Discovery of 4'-Fluoro-2'- C-methyluridine 5'-Phosphoramidate Prodrug (AL-335) for the Treatment of Hepatitis C Infection” (J Med Chem, 2019).
# Key:
# [1] = target: RNA-directed RNA polymerase (Hepacivirus hominis, UniProt O39930); experiment: Inhibition of HCV NS5B RNA-dependent RNA polymerase activity assessed as reduction in radiolabeled-CTP incorporation into RNA using cIRES template measured after 2 hrs by microscintillation counting method
# [2] = Cytotoxicity against human HuH7 cells infected with HCV con1 subgenomic replicon assessed as reduction in cell viability measured after 3 days by CellTiter-blue cell viability assay; format: cell-based, Huh-7
# Summary of the method: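 Con1 replicon Huh-7 cells treated as for the replicon assay (DMEM, 2% FBS, 0.5% DMSO, no G418, 37°C) for 3 days. Viability by CellTiter-Blue; CC50 by curve fitting.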
# [3] = test system: Hepatitis C virus; experiment: Antiviral activity against HCV con1 subgenomic replicon infected in human HuH7 cells assessed as reduction in viral RNA replication by qRT-PCR analysis; format: functional, organism-based, Hepacivirus hominis; conditions: isolate Con1, Huh-7
# Summary of the method: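 Con1 subgenomic replicon Huh-7 cells (neomycin selection, kept in DMEM/10% FBS with 0.25 mg/ml G418) treated with compounds in DMEM, 2% FBS, 0.5% DMSO, no G418, at 37°C. Total RNA extracted; HCV RNA copy number by multiplex Taqman QRT-PCR. EC50/EC90 by 4-parameter curve fit; EC50 is the mean of ≥2 independent runs.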
# [4] = target: T1, DNA polymerase alpha (Homo sapiens, UniProt P09884); experiment: Inhibition of human DNA polymerase-alpha assessed as reduction in [3H]dTTP incorporation in to activated calf thymus DNA substrate at 100 uM by scintillation counting method relative to control; conditions: human DNA polymerase-alpha enzyme, probe [3H]dTTP
# T1 sequence (P09884 whole entry): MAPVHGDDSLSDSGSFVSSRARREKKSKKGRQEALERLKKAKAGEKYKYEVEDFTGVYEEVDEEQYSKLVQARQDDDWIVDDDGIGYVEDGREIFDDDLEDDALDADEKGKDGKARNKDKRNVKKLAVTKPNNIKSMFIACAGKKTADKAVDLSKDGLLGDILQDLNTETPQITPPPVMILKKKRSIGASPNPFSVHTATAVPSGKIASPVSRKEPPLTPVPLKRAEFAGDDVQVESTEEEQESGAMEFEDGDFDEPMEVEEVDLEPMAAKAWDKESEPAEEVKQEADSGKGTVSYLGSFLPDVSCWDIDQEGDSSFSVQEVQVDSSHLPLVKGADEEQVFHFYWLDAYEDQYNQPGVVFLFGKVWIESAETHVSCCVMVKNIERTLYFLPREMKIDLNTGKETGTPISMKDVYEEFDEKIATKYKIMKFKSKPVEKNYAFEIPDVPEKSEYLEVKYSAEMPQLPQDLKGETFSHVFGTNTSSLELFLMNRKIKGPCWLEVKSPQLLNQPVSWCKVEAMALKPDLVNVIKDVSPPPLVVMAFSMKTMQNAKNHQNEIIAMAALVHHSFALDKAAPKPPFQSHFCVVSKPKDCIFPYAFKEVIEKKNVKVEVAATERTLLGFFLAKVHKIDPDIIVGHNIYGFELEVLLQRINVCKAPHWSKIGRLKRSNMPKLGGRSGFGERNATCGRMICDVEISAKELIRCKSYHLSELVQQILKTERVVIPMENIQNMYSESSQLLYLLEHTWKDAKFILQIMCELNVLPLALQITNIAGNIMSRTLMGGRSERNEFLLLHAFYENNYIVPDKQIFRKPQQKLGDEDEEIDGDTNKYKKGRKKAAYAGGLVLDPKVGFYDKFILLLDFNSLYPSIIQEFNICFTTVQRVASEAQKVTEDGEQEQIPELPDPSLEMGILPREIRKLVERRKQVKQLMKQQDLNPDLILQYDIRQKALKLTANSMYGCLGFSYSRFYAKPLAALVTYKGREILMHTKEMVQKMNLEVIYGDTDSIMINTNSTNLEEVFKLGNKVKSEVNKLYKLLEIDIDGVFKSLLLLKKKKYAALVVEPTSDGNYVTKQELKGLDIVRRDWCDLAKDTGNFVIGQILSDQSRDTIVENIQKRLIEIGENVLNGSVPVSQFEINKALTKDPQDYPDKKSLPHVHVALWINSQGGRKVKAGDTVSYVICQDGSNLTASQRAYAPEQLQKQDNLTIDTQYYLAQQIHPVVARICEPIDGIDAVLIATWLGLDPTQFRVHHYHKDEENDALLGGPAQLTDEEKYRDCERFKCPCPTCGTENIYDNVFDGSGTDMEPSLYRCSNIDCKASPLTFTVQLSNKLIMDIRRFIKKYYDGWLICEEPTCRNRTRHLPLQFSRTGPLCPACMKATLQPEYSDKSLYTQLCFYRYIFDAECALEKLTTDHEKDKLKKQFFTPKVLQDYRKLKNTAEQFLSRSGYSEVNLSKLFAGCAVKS
# [5] = target: DNA polymerase beta (Homo sapiens, UniProt P06746); experiment: Inhibition of human DNA polymerase-beta assessed as reduction in [3H]dTTP incorporation in to activated calf thymus DNA substrate at 100 uM by scintillation counting method relative to control; conditions: human DNA polymerase-beta enzyme, probe [3H]dTTP
# [6] = target: T2, DNA polymerase gamma (Homo sapiens, UniProt P54098); experiment: Inhibition of human DNA polymerase-gamma assessed as reduction in [3H]dTTP incorporation in to activated calf thymus DNA substrate at 100 uM by scintillation counting method relative to control; conditions: human DNA polymerase-gamma enzyme, probe [3H]dTTP
# T2 sequence (P54098 whole entry): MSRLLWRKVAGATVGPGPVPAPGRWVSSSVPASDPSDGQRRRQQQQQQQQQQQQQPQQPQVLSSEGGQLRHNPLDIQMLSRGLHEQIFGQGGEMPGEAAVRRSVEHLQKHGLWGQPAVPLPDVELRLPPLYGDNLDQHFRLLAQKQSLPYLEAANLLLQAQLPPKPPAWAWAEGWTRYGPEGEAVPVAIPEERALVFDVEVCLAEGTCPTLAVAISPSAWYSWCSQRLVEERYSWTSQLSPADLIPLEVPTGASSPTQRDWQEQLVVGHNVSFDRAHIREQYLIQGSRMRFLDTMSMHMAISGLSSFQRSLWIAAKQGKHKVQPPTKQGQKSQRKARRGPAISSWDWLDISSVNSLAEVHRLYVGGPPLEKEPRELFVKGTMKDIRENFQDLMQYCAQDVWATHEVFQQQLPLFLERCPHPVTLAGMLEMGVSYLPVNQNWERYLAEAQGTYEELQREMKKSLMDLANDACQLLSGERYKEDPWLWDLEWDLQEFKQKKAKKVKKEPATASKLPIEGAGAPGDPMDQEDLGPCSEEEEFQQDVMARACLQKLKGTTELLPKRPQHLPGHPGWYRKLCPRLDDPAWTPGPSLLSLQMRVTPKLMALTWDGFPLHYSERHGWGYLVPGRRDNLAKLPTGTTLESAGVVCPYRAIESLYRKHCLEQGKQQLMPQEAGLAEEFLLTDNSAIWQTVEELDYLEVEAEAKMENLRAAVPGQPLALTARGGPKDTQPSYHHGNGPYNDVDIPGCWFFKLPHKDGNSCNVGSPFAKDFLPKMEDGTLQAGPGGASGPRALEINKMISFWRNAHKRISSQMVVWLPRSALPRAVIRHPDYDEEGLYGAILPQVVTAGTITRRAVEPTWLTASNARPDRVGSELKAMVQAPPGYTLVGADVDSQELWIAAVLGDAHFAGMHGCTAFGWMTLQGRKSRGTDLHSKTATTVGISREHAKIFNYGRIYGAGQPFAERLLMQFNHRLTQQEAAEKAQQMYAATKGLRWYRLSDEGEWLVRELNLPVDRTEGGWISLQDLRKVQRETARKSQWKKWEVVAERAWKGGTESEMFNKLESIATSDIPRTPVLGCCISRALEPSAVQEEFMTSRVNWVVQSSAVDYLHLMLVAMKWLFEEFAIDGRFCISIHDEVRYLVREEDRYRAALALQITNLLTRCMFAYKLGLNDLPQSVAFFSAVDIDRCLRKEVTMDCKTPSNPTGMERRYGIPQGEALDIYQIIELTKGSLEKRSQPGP
# RNA-directed RNA polymerase, sequence (O39930 whole entry): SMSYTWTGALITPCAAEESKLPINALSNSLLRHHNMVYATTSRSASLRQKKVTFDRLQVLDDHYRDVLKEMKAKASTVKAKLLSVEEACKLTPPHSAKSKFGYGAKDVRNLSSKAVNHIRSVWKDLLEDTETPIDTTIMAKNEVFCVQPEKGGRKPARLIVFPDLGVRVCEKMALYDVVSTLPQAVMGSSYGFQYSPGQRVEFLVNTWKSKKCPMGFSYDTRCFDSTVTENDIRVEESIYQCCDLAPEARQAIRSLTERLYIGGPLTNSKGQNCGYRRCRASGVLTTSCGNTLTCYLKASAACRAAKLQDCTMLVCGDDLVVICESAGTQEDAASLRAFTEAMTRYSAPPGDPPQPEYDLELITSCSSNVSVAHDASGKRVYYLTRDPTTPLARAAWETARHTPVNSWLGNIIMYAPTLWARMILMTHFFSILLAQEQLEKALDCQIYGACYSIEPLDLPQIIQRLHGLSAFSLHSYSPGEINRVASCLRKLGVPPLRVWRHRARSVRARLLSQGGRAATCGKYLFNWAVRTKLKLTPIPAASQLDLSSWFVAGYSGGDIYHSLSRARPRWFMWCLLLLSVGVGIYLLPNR
Structure (SMILES),IC50 [1],CC50 at 72 h [2],EC50 [3],other results
C#C[C@@]1(F)[C@H](O)[C@@H](COP(=O)(O)OP(=O)(O)OP(=O)(O)O)O[C@H]1n1ccc(=O)[nH]c1=O,0.33 µM,,,
CCOC(=O)[C@H](C)NP(=O)(N[C@@H](C)C(=O)OCC)OC[C@@]1(F)O[C@@H](n2ccc(=O)[nH]c2=O)[C@](C)(O)[C@@H]1O,,> 100 µM,7.5 µM,
CC(C)OC(=O)[C@H](C)NP(=O)(OC[C@@]1(F)O[C@@H](n2ccc(=O)[nH]c2=O)[C@](C)(F)[C@@H]1O)Oc1ccccc1 (some centres not stated),,> 100 µM,0.31 µM,
O=c1ccn([C@@H]2O[C@](F)(COP(=O)(O)OP(=O)(O)OP(=O)(O)O)[C@@H](O)[C@]2(O)CF)c(=O)[nH]1,0.15 µM,,,
CC(C)OC(=O)[C@H](C)NP(=O)(OC[C@@]1(F)O[C@@H](n2ccc(=O)[nH]c2=O)[C@](C)(O)[C@@H]1O)Oc1cccc2ccccc12 (some centres not stated),,> 85 µM,0.02 µM,
CC(C)OC(=O)[C@H](C)NP(=O)(OC[C@H]1O[C@@H](n2ccc(=O)[nH]c2=O)[C@](C)(F)[C@@H]1O)Oc1ccccc1 (some centres not stated),,> 100 µM,0.22 µM,
CC(C)OC(=O)[C@H](C)NP(=O)(OC[C@@]1(F)O[C@@H](n2ccc(=O)[nH]c2=O)[C@](C)(O)[C@@H]1O)Oc1ccc(Cl)cc1 (some centres not stated),,> 100 µM,0.08 µM,
CC(C)OC(=O)[C@H](C)NP(=O)(N[C@@H](C)C(=O)OC(C)C)OC[C@@]1(F)O[C@@H](n2ccc(=O)[nH]c2=O)[C@](C)(O)[C@@H]1O,,> 100 µM,6.6 µM,
CC(C)OC(=O)[C@H](C)NP(=O)(OC[C@H]1O[C@@H](n2ccc(=O)[nH]c2=O)[C@](C)(Cl)[C@@H]1O)Oc1ccccc1 (some centres not stated),,> 100 µM,0.12 µM,
CC[C@]1(O)[C@H](n2ccc(=O)[nH]c2=O)O[C@](F)(COP(=O)(O)OP(=O)(O)OP(=O)(O)O)[C@H]1O,84 µM,,,
C#C[C@]1(F)[C@H](n2ccc(=O)[nH]c2=O)O[C@](F)(COP(=O)(O)OP(=O)(O)OP(=O)(O)O)[C@H]1O,0.34 µM,,,
CC(C)OC(=O)[C@H](C)NP(=O)(OC[C@@]1(F)O[C@@H](n2ccc(=O)[nH]c2=O)[C@@](F)(Cl)[C@@H]1O)Oc1ccccc1 (some centres not stated),,> 100 µM,0.045 µM,
C#C[C@]1(O)[C@H](n2ccc(=O)[nH]c2=O)O[C@](F)(COP(=O)(N[C@@H](C)C(=O)OC2CCCCC2)Oc2ccccc2)[C@H]1O (some centres not stated),,> 100 µM,0.07 µM,
CC[C@]1(O)[C@H](n2ccc(=O)[nH]c2=O)O[C@](F)(COP(=O)(N[C@@H](C)C(=O)OC(C)C)Oc2ccccc2)[C@H]1O (some centres not stated),,> 100 µM,43 µM,
O=c1ccn([C@@H]2O[C@](F)(COP(=O)(O)OP(=O)(O)OP(=O)(O)O)[C@@H](O)[C@]2(F)Cl)c(=O)[nH]1,0.19 µM,,,inhibition at 100 µM [4]: 75.8%; inhibition at 100 µM [5]: 18.1%; inhibition at 100 µM [6]: 7.9%
O=c1ccn([C@@H]2O[C@H](COP(=O)(O)OP(=O)(O)OP(=O)(O)O)[C@@H](O)[C@]2(O)CF)c(=O)[nH]1,0.28 µM,,,
C[C@H](NP(=O)(OC[C@@]1(F)O[C@@H](n2ccc(=O)[nH]c2=O)[C@](C)(O)[C@@H]1O)Oc1ccccc1)C(=O)OC1CCCCC1 (some centres not stated),,84 µM,0.04 µM,
C#C[C@@]1(O)[C@H](O)[C@@H](COP(=O)(O)OP(=O)(O)OP(=O)(O)O)O[C@H]1n1ccc(=O)[nH]c1=O,0.027 µM,,,
CC(C)OC(=O)[C@H](C)N[P@@](=O)(OC[C@@]1(F)O[C@@H](n2ccc(=O)[nH]c2=O)[C@](C)(O)[C@@H]1O)Oc1ccccc1,,> 100 µM,0.94 µM,
C=C[C@]1(O)[C@H](n2ccc(=O)[nH]c2=O)O[C@](F)(COP(=O)(N[C@@H](C)C(=O)OC(C)C)Oc2ccccc2)[C@H]1O (some centres not stated),,> 100 µM,8.3 µM,
C=C[C@]1(O)[C@H](n2ccc(=O)[nH]c2=O)O[C@](F)(COP(=O)(O)OP(=O)(O)OP(=O)(O)O)[C@H]1O,6.4 µM,,,
C[C@H](NP(=O)(OC[C@@]1(F)O[C@@H](n2ccc(=O)[nH]c2=O)[C@](C)(O)[C@@H]1O)Oc1ccccc1)C(=O)OCC(C)(C)C (some centres not stated),,> 100 µM,0.04 µM,
C#C[C@]1(O)[C@H](n2ccc(=O)[nH]c2=O)O[C@](F)(COP(=O)(O)OP(=O)(O)OP(=O)(O)O)[C@H]1O,0.039 µM,,,
CC(C)OC(=O)[C@H](C)NP(=O)(OC[C@@]1(F)O[C@@H](n2ccc(=O)[nH]c2=O)[C@](C)(Cl)[C@@H]1O)Oc1ccccc1 (some centres not stated),,> 100 µM,0.1 µM,
